{"data": "Assay results gathered from unrelated publications", "target": "Phosphorylase b kinase gamma catalytic chain, liver/testis isoform (PHKG2, Homo sapiens, UniProt P15735)", "One construct used (P15735 1-406)": "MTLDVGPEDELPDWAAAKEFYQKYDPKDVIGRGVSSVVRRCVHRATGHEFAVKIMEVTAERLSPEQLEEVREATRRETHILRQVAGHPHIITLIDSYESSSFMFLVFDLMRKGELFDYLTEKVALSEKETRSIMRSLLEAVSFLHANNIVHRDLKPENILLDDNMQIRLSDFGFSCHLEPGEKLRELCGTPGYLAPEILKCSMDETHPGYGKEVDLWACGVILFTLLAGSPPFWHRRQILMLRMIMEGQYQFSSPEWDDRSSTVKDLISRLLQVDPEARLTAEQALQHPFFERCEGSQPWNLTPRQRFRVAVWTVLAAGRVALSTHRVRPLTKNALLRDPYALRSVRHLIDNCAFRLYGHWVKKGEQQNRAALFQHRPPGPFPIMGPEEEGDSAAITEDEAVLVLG", "note": "Compare with care: the assays were run in different laboratories."}
{"SMILES": "Cn1cc(-c2cc(F)cc(N3CCn4c(cc5c4CCCC5)C3=O)c2CO)cc(Nc2ccc(N3CCN(C4COC4)CC3)cn2)c1=O", "assay": "enzyme activity, inhibitor", "conditions": "0.1 µM", "endpoint": "inhibition", "result": "8%"}
{"SMILES": "Cn1cncc1[C@@](O)(COc1ccc(C#N)cc1-c1ccc(OC(F)(F)F)cc1)c1ccc(C#N)cc1", "assay": "cell-free assay, competition with immobilised ligand", "conditions": "1 µM", "endpoint": "remaining binding", "result": "92%"}
{"SMILES": "CC(C)(C)c1cc(C=C(C#N)C#N)cc(Br)c1O", "assay": "enzyme activity, inhibitor", "conditions": "0.5 µM", "endpoint": "remaining activity", "result": "106%"}
{"SMILES": "Cc1nn(C)cc1-c1nc2c(N3CCN(Cc4ccc(Cl)cc4)CC3)c(Cl)cnc2[nH]1", "assay": "binding, competition with immobilised ligand", "conditions": "1 µM", "endpoint": "remaining binding", "result": "100%"}
{"SMILES": "COc1ncccc1-c1cnn2ccc(N3CCN(C(=O)OC(C)C)CC3)nc12", "assay": "binding, competition with immobilised ligand", "conditions": "1 µM", "endpoint": "remaining binding", "result": "100%"}
{"SMILES": "O=c1[nH]c2ccccc2n1C1CCN(Cc2ccc(-c3[nH]c4cc5ncnc5cc4nc3-c3ccccc3)cc2)CC1", "assay": "cell-free assay", "conditions": "0.5 µM", "endpoint": "remaining signal", "result": "104%"}
{"SMILES": "Nc1ncc(-c2nc(N3CCOCC3)nc(N3CCOCC3)n2)c(C(F)F)n1", "assay": "binding, competition with immobilised ligand", "conditions": "10 µM", "endpoint": "remaining binding", "result": "67%"}
{"SMILES": "Cn1cc(-c2cccc(N3CCc4c(sc5c4CC(C)(C)C5)C3=O)c2CO)cc(Nc2ccncn2)c1=O", "assay": "enzyme activity, inhibitor", "conditions": "1 µM", "endpoint": "inhibition", "result": "-1%"}
{"SMILES": "O=C(NCc1ncc(C(F)(F)F)cc1Cl)c1ccc2c(c1)C1(CCS(=O)(=O)CC1)[C@H](C1CC1)N2S(=O)(=O)c1ccc(F)cc1", "assay": "cell-free assay, competition with immobilised ligand", "conditions": "1 µM", "endpoint": "remaining binding", "result": "96%"}
